The results in this text go back to ChEMBL document CHEMBL1156638, “Antibacterial cannabinoids from Cannabis sativa: a structure-activity study” (2008).

What all share (type): functional
The test system of assay [1] is Staphylococcus aureus. Description: Antibacterial activity against tetracycline-resistant Staphylococcus aureus XU212 after 18 hrs. The following applies: XU212, 18 h. The gist of the method: (§1)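 Broth microdilution in Mueller-Hinton broth adjusted to 20 mg/L Ca2+ and 10 mg/L Mg2+. Overnight cultures diluted in 0.9% saline to 5 ×10^5 cfu against a MacFarland standard. Compounds serially diluted twofold, inoculum added, incubated 37 °C for 18 h. DMSO (3.125%) control included. MIC taken as lowest concentration with no visible growth, done in duplicate. MTT (5 mg/mL methanolic) used.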

The subject of assay [2] is Staphylococcus aureus. Briefly: Antibacterial activity against […] Staphylococcus aureus SA1199B after 18 hrs. The gist of the method:
as §1

Assay [3] relates to Staphylococcus aureus. Briefly: Antibacterial activity against macrolide-resistant Staphylococcus aureus RN4220 after 18 hrs. The note with it: RN4220, 18 h. The gist of the method:
as §1

Assay [4] has as its system Staphylococcus aureus. Description: Antibacterial activity against epidemic methicillin-resistant Staphylococcus aureus 16 after 18 hrs. The gist of the method:
as §1

For assay [5], the system named is Staphylococcus aureus. Briefly: Antibacterial activity against epidemic methicillin-resistant Staphylococcus aureus 15 after 18 hrs. The gist of the method: as §1
Assay [6] concerns Staphylococcus aureus. Description: Antibacterial activity against […] Staphylococcus aureus ATCC 25923 after 18 hrs. The following applies: ATCC 25923, 18 h. The gist of the method: as §1

Values after ≈ are worked out from the molar mass of the structure shown.

Turning to `CCCCCc1cc(O)c(C/C=C(\C)CCC=C(C)C)c(O)c1C(=O)OC`, the MIC in assay [1] and in assay [2] was 64 µg/mL (≈ 171 µM) throughout.
Take `C=C(C)[C@@H]1CCC(C)=C[C@H]1c1c(O)cc(CCCCC)c(C(=O)OC)c1O`: the MIC in assay [3], in assay [1], in assay [4], in assay [5], in assay [6] and in assay [2] was greater than 128 µg/mL in each case.
As to `C=C(C)[C@@H]1CCC(C)=C[C@H]1c1c(OC)cc(CCCCC)cc1OC`, the MIC in assay [3], in assay [1], in assay [4], in assay [5], in assay [6] and in assay [2] was greater than 128 µg/mL in each case.
`C=C(C)[C@@H]1CCC(C)=C[C@H]1c1c(O)cc(O)cc1CCCCC`: the MIC in assay [3], in assay [1], in assay [4], in assay [5], in assay [6] and in assay [2] was 1 µg/mL (≈ 3.18 µM) throughout.
`CCCCCc1cc(O)c(C/C=C(\C)CCC=C(C)C)c(OC)c1`: the MIC in assay [3], in assay [1], in assay [4], in assay [5], in assay [6] and in assay [2] was greater than 128 µg/mL each time.
With `CCCCCc1cc(OC)c(C/C=C(\C)CCC=C(C)C)c(OC)c1`, the MIC in assay [3], in assay [1], in assay [4], in assay [5], in assay [6] and in assay [2] was greater than 128 µg/mL in each case.
As for `CCCCCc1cc(O)c(C/C=C(\C)CCC=C(C)C)c(O)c1C(=O)OCCc1ccccc1`, the MIC in assay [3], in assay [1], in assay [4], in assay [5], in assay [6] and in assay [2] was greater than 128 µg/mL each time.
With `C=C(C)[C@@H]1CCC(C)=C[C@H]1c1c(O)cc(CCCCC)cc1OC`, the MIC in assay [3], in assay [1], in assay [4], in assay [5], in assay [6] and in assay [2] was greater than 128 µg/mL in each case.
For `C=C(C)C1CCC(C)=CC1c1c(CCCCC)cc(O)c([C@@H]2C=C(C)CC[C@H]2C(=C)C)c1O` (some centres not stated), the MIC in assay [3], in assay [1], in assay [4], in assay [5], in assay [6] and in assay [2] was greater than 128 µg/mL throughout.
Consider `CCCCCc1cc(O)cc(O)c1C/C=C(\C)CCC=C(C)C`, for which the MIC (in general, the lowest concentration found to suppress growth) in assay [3] stood at 1 µg/mL (≈ 3.16 µM); in assay [1], 0.5 µg/mL (≈ 1.58 µM); in assay [5] it was 2 µg/mL (≈ 6.32 µM); in assay [6], 1 µg/mL (≈ 3.16 µM); in assay [2], 2 µg/mL (≈ 6.32 µM).
Consider `CCCCCc1cc(OC(C)=O)c(C/C=C(\C)CCC=C(C)C)c(OC(C)=O)c1`, for which the MIC in assay [3], in assay [1], in assay [4], in assay [5], in assay [6] and in assay [2] was greater than 128 µg/mL throughout.
Take `C=C(C)[C@@H]1CCC(C)=C[C@H]1c1c(OC(C)=O)cc(CCCCC)cc1OC(C)=O`: the MIC in assay [3], in assay [1], in assay [4], in assay [5], in assay [6] and in assay [2] was greater than 128 µg/mL each time.
As for `C=C(C)[C@@H]1CCC(C)=C[C@H]1c1c(O)cc(CCCCC)c(C(=O)OCCc2ccccc2)c1O`, the MIC in assay [3], in assay [1], in assay [4], in assay [5], in assay [6] and in assay [2] was greater than 128 µg/mL each time.
In the case of `CCCCCc1cc(O)c2c(c1)OC(C)(CCC=C(C)C)C=C2` (configuration not stated) [CANNABICHROMENE], the minimal inhibitory concentration (MIC) was 2 µg/mL (≈ 6.36 µM) in assay [3]; 1 µg/mL (≈ 3.18 µM) in assay [1]; 2 µg/mL (≈ 6.36 µM) in assay [4]; 2 µg/mL (≈ 6.36 µM) in assay [5]; 2 µg/mL (≈ 6.36 µM) in assay [6]; 2 µg/mL (≈ 6.36 µM) in assay [2].
Consider `C=C(C)[C@@H]1CCC(C)=C[C@H]1c1c(O)cc(CCCCC)c(C(=O)O)c1O` [CANNABIDIOLIC ACID], for which the MIC in assay [3], in assay [1], in assay [4], in assay [5], in assay [6] and in assay [2] was 2 µg/mL (≈ 5.58 µM) each time.
Turning to `C=C(C)[C@@H]1CCC(C)=C[C@H]1c1c(O)cc(CCCCC)cc1O` [CANNABIDIOL], the MIC in assay [3] worked out at 1 µg/mL (≈ 3.18 µM); in assay [1] it was 1 µg/mL (≈ 3.18 µM); in assay [4] it was 1 µg/mL (≈ 3.18 µM); in assay [5], 1 µg/mL (≈ 3.18 µM); in assay [6] it was 0.5 µg/mL (≈ 1.59 µM); in assay [2] it was 1 µg/mL (≈ 3.18 µM).
Consider `CCCCCc1cc(O)c(C/C=C(\C)CCC=C(C)C)c(O)c1C(=O)O` [CANNABIGEROLIC ACID], for which the MIC was determined as 2 µg/mL (≈ 5.55 µM) in assay [3]; 4 µg/mL (≈ 11.1 µM) in assay [1]; 4 µg/mL (≈ 11.1 µM) in assay [4]; 2 µg/mL (≈ 5.55 µM) in assay [5]; 4 µg/mL (≈ 11.1 µM) in assay [6]; 4 µg/mL (≈ 11.1 µM) in assay [2].
For `CCCCCc1cc(O)c(C/C=C(\C)CCC=C(C)C)c(O)c1` [CANNABIGEROL], the MIC in assay [3] came to 1 µg/mL (≈ 3.16 µM); in assay [1], 1 µg/mL (≈ 3.16 µM); in assay [4], 1 µg/mL (≈ 3.16 µM); in assay [5], 2 µg/mL (≈ 6.32 µM); in assay [6] it was 1 µg/mL (≈ 3.16 µM); in assay [2] it was 1 µg/mL (≈ 3.16 µM).
For the compound `CCCCCc1cc(O)c2c(c1)OC(C)(C)c1ccc(C)cc1-2` [CANNABINOL], the MIC in assay [3], in assay [1], in assay [5], in assay [6] and in assay [2] was 1 µg/mL (≈ 3.22 µM) throughout.
For `CCCCCc1cc(O)c(C/C=C(\C)CCC(O)C(C)(C)O)c(O)c1` (configuration not stated) [CARMAGEROL], the MIC in assay [3] was determined as 32 µg/mL (≈ 91.3 µM); in assay [1] it was 16 µg/mL (≈ 45.6 µM); in assay [4], 32 µg/mL (≈ 91.3 µM); in assay [5], 16 µg/mL (≈ 45.6 µM); in assay [6], 16 µg/mL (≈ 45.6 µM); in assay [2] it was 32 µg/mL (≈ 91.3 µM).
On to `CCCCCc1cc2c(c(O)c1C(=O)O)[C@@H]1C=C(C)CC[C@H]1C(C)(C)O2` [DELTA9-TETRAHYDROCANNABINOLIC ACID A], for which the MIC in assay [3] was 4 µg/mL (≈ 11.2 µM); in assay [1], 8 µg/mL (≈ 22.3 µM); in assay [4], 4 µg/mL (≈ 11.2 µM); in assay [5], 8 µg/mL (≈ 22.3 µM); in assay [6], 4 µg/mL (≈ 11.2 µM); in assay [2], 8 µg/mL (≈ 22.3 µM).
Consider `CCCCCc1cc(O)c2c(c1)OC(C)(C)[C@@H]1CCC(C)=C[C@@H]21` [DRONABINOL], for which the minimal inhibitory concentration (MIC) stood at 1 µg/mL (≈ 3.18 µM) in assay [3]; 1 µg/mL (≈ 3.18 µM) in assay [1]; 0.5 µg/mL (≈ 1.59 µM) in assay [4]; 2 µg/mL (≈ 6.36 µM) in assay [5]; 1 µg/mL (≈ 3.18 µM) in assay [6]; 2 µg/mL (≈ 6.36 µM) in assay [2].
`CC[C@H]1OC(=O)[C@H](C)[C@@H](O[C@H]2C[C@@](C)(OC)[C@@H](O)[C@H](C)O2)[C@H](C)[C@@H](O[C@@H]2O[C@H](C)C[C@H](N(C)C)[C@H]2O)[C@](C)(O)C[C@@H](C)C(=O)[C@H](C)[C@@H](O)[C@]1(C)O` [ERYTHROMYCIN]: the minimal inhibitory concentration (MIC) in assay [3] is 64 µg/mL (≈ 87.2 µM); in assay [1], greater than 128 µg/mL; in assay [4] it was greater than 128 µg/mL; in assay [5] it was greater than 128 µg/mL; in assay [6], 0.25 µg/mL (≈ 0.341 µM); in assay [2] it was 0.25 µg/mL (≈ 0.341 µM).
In the case of `CCn1cc(C(=O)O)c(=O)c2cc(F)c(N3CCNCC3)cc21` [NORFLOXACIN], the MIC in assay [3] turned out to be 1 µg/mL (≈ 3.13 µM); in assay [1], 4 µg/mL (≈ 12.5 µM); in assay [4], 128 µg/mL (≈ 401 µM); in assay [5] it was 0.5 µg/mL (≈ 1.57 µM); in assay [6] it was 1 µg/mL (≈ 3.13 µM); in assay [2] it was 32 µg/mL (≈ 100 µM).
In the case of `Cc1onc(-c2ccccc2)c1C(=O)N[C@@H]1C(=O)N2[C@@H]1SC(C)(C)[C@@H]2C(=O)O` [OXACILLIN], the minimum inhibitory concentration (MIC) was 0.25 µg/mL (≈ 0.623 µM) in assay [3]; 128 µg/mL (≈ 319 µM) in assay [1]; greater than 128 µg/mL in assay [4]; 32 µg/mL (≈ 79.7 µM) in assay [5]; 0.125 µg/mL (≈ 0.311 µM) in assay [6]; 0.25 µg/mL (≈ 0.623 µM) in assay [2].
For `Oc1cccc(O)c1` [RESORCINOL], the minimal inhibitory concentration (MIC) in assay [3], in assay [1], in assay [4], in assay [5], in assay [6] and in assay [2] was greater than 256 µg/mL each time.
As for `CN(C)[C@@H]1C(O)=C(C(N)=O)C(=O)[C@@]2(O)C(O)=C3C(=O)c4c(O)cccc4[C@@](C)(O)[C@H]3C[C@@H]12` [TETRACYCLINE], the MIC in assay [3] came out at 0.25 µg/mL (≈ 0.563 µM); in assay [1] it was 128 µg/mL (≈ 288 µM); in assay [4], 0.125 µg/mL (≈ 0.281 µM); in assay [5], 0.125 µg/mL (≈ 0.281 µM); in assay [6] it was 0.25 µg/mL (≈ 0.563 µM); in assay [2] it was 0.25 µg/mL (≈ 0.563 µM).
On to `CCCCCc1cc(O)cc(O)c1` [WHILE OLIVETOL], for which the MIC was found to be 64 µg/mL (≈ 355 µM) in assay [3]; 64 µg/mL (≈ 355 µM) in assay [1]; 64 µg/mL (≈ 355 µM) in assay [4]; 64 µg/mL (≈ 355 µM) in assay [5]; 128 µg/mL (≈ 710 µM) in assay [6]; 64 µg/mL (≈ 355 µM) in assay [2].
